PubChem BioAssay
Active and inactive are the calls of the source.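 The calls were made as follows, unless noted: active = viability increase at or above a cutoff of the median across tested compounds plus 3 SD (cut at about 8.5% in these data, passing the limit was not always enough); inconclusive = some gains above the cutoff, reason not given; inactive = the rest.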

Assay: Restrictive medium S. cerevisiae growth inhibition, OD615, pilot screen of yeast lifespan reduction project, restrictive growth control (AID 706;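 active = growth inhibition above a set limit, 3 SD over mean compound inhibition, in both replicates, cut at about 43% in these data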;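 also: modified DeaD lifespan yeast strain shifted to restrictive glucose medium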)
Conditions: OD615, 48 h, at 10 µM, active compounds read high
How it was run: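 Assay system – genetically modified Saccharomyces cerevisiae, DeaD replicative lifespan assay strain · Medium – CSMM-D glucose medium · Doses – 10 µM compound, 0.25% DMSO · Times – 4 h pre-incubation, 48 h exposure at 30 °C · Signal – optical density at 615 nm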
In the case of `CCN1C(=O)CS/C1=N\c1nccs1`, the growth inhibition is reported as 1.68% (inactive). With `COc1ccc(CNC(=O)c2cc3c(C)nc4ccccc4c3o2)c(OC)c1` the growth inhibition was -12.2% (inactive). For `CCCC(=O)NCCCc1nc2ccccc2n1C`, the growth inhibition was -0.54% (inactive). In the case of `CCCCn1c(CCC(=O)O)ccc1-c1cccs1`, the growth inhibition is reported as 10.6% (inactive). For `CCOc1ccc(N(CC(=O)NCCSc2ccccn2)S(C)(=O)=O)cc1`, the growth inhibition was 2.82% (inactive). For `Cc1c(NS(=O)(=O)CC23CCC(CC2=O)C3(C)C)c(=O)n(-c2ccccc2)n1C` (centres undefined), the growth inhibition was -4.44% (inactive). For `CCc1nnc(NC(=O)C2Cc3ccccc3C(=O)O2)s1` (centres undefined), the growth inhibition was -14.9% (inactive). For `COc1ccc(C2C(C(=O)NCCN3CCOCC3)c3ccccc3C(=O)N2C)cc1OC` (centres undefined), the growth inhibition was -2.97% (inactive). For `CC1CCN(c2nnc(N3CCC(C)CC3)c3ccccc23)CC1`, the growth inhibition was -14.8% (inactive). For `Cc1ccc(S(=O)(=O)N2CCN(C(=O)CN3CCCC3)C2)cc1`, the growth inhibition was -11.2% (inactive). In the case of `O=C(Nc1ccc(S(=O)(=O)N2CCOCC2)cc1)c1ccc(Cl)cc1`, the growth inhibition is reported as -8.68% (inactive). In the case of `O=C(O)CCNc1cc2ccccc2cc1C(=O)O`, the growth inhibition is reported as -3.88% (inactive). With `CCCn1c(C(O)c2ccc3c(c2)OCO3)nc2ccccc21` (centres undefined) the growth inhibition was -13.8% (inactive). In the case of `CCc1ccc2c(c1)C(NC(C)=O)C(=O)N2CC` (centres undefined), the growth inhibition is reported as -3% (inactive). For `O=C(c1c(F)cccc1F)N1CCN(c2cccc(C(F)(F)F)c2)CC1`, the growth inhibition was -6.87% (inactive). With `CCCn1c2ccccc2c2cc(C(=O)O)ccc21` the growth inhibition was -6% (inactive). With `O=S(=O)(NCCSc1nnc(-c2ccco2)n1-c1ccccc1)c1ccccc1` the growth inhibition was -19.2% (inactive). For `COc1ccc(Nc2ccc3c(c2)=NC2(CCCCC2)[N+]=3[O-])cc1`, the growth inhibition was -11.8% (inactive). With `Cn1c(Cn2c(=O)sc3ccccc32)nnc1SCC(=O)NCc1ccccc1Cl` the growth inhibition was -13.9% (inactive). For `O=C(Nc1cccnc1)c1ccccc1F`, the growth inhibition was 4.54% (inactive). With `CCOc1ccc2nc(N3CCC(C(=O)Nc4nnc(CC)s4)CC3)sc2c1` the growth inhibition was -21.7% (inactive). With `O=C1N(O)C2(C=CCCC2)/C(=N\O)C12CCCCC2` (centres undefined) the growth inhibition was -1.67% (inactive). With `O=C1CCCC2=C1C1(O)C(=O)c3ccccc3C1(O)O2` (centres undefined) the growth inhibition was -16% (inactive). In the case of `CC1CCC(NC(=O)c2cc3c(=O)n(C)c4ccccc4c3n2C)CC1` (centres undefined), the growth inhibition is reported as -9.28% (inactive).

Assay: viability gain of MRP-1-high H69AR cells under doxorubicin, pilot screen, MRP-1 activator project, CellTiter-Glo, duplicate (AID 807);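 also: compound pretreatment 18-22 h then 72 h combined with doxorubicin; 0% = doxorubicin alone and 100% = vehicle without doxorubicin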
Conditions: H69AR viability with doxorubicin, CellTiter-Glo luminescence; at 10 µM; active compounds read high
With `Cc1ccc(S(=O)(=O)NCC(=O)N2CCOCC2)cc1` the viability increase was -1.57% (inactive). In the case of `COc1ccc(Cl)cc1C(=O)Nc1cc(=O)n(C)c(=O)n1C`, the viability increase is reported as -1.06% (inactive). With `CCc1noc2c1/C(=N\O)CC(c1ccccc1)C2` (centres undefined) the viability increase was 2.87% (inactive). With `CN(CC1CCCO1)S(=O)(=O)c1ccc(C(=O)Nc2nc(-c3ccccn3)cs2)cc1` (centres undefined) the viability increase was -5.46% (inactive). In the case of `Cc1csc(NC(=O)C2CCCN(S(=O)(=O)c3cccnc3)C2)n1` (centres undefined), the viability increase is reported as -0.73% (inactive). With `O=C(NCCn1ccc2ccccc21)c1ccc(S(=O)(=O)N2CCOCC2)cc1` the viability increase was -2.92% (inactive). In the case of `COCCOC(=O)C1=C(C)NC(=O)NC1c1c(F)cccc1Cl` (centres undefined), the viability increase is reported as 0% (inactive). In the case of `CN(CC(=O)NC1CCCc2ccccc21)S(=O)(=O)c1ccc2c(c1)c(=O)n(C)c(=O)n2C` (centres undefined), the viability increase is reported as -3.54% (inactive). With `Cc1ccc2oc(=O)c3cnn(CC(=O)NC4CCCCC4C)c3c2c1` (centres undefined) the viability increase was -2.9% (inactive). With `Cc1nc(-c2ccc(S(=O)(=O)N3CCCCCC3)cc2)cs1` the viability increase was -2.37% (inactive). For `FC(F)(F)C12CC(c3ccccc3)=NCCN1CCN2` (centres undefined), the viability increase was -1.23% (inactive). With `CCCCCN=C(C)c1c(O)c2ccccc2oc1=O` the viability increase was 1.19% (inactive). For `CC1=C(C(=O)Nc2ccccc2C)C(c2ccccc2)NC(=O)N1` (centres undefined), the viability increase was -1.25% (inactive). With `C/C(=C1\SC(N2CCOCC2)=NC1=O)c1ccccc1` the viability increase was -2.49% (inactive). In the case of `N#CC1=C(N)Oc2n[nH]c(-c3ccccc3)c2C1c1cccc(OC(=O)N2CCOCC2)c1` (centres undefined), the viability increase is reported as -2.68% (inactive). In the case of `Cn1c(Cn2c(=O)sc3ccccc32)nnc1SCC(=O)NC1CCCCC1`, the viability increase is reported as -0.4% (inactive). For `CCN1C(=O)CS/C1=N\c1nccs1`, the viability increase was 0.86% (inactive). For `COc1ccc(CNC(=O)c2cc3c(C)nc4ccccc4c3o2)c(OC)c1`, the viability increase was -0.17% (inactive). In the case of `CCCC(=O)NCCCc1nc2ccccc2n1C`, the viability increase is reported as -1.21% (inactive). For `CCCCn1c(CCC(=O)O)ccc1-c1cccs1`, the viability increase was -3.36% (inactive). For `CCOc1ccc(N(CC(=O)NCCSc2ccccn2)S(C)(=O)=O)cc1`, the viability increase was -3.63% (inactive). In the case of `Cc1c(NS(=O)(=O)CC23CCC(CC2=O)C3(C)C)c(=O)n(-c2ccccc2)n1C` (centres undefined), the viability increase is reported as -2.6% (inactive). With `CCc1nnc(NC(=O)C2Cc3ccccc3C(=O)O2)s1` (centres undefined) the viability increase was 1.66% (inactive). For `COc1ccc(C2C(C(=O)NCCN3CCOCC3)c3ccccc3C(=O)N2C)cc1OC` (centres undefined), the viability increase was -0.98% (inactive). For `CC1CCN(c2nnc(N3CCC(C)CC3)c3ccccc23)CC1`, the viability increase was -3.17% (inactive). For `Cc1ccc(S(=O)(=O)N2CCN(C(=O)CN3CCCC3)C2)cc1`, the viability increase was -0.87% (inactive). With `O=C(Nc1ccc(S(=O)(=O)N2CCOCC2)cc1)c1ccc(Cl)cc1` the viability increase was -1.99% (inactive). With `O=C(O)CCNc1cc2ccccc2cc1C(=O)O` the viability increase was -1.49% (inactive). In the case of `CCCn1c(C(O)c2ccc3c(c2)OCO3)nc2ccccc21` (centres undefined), the viability increase is reported as 0.23% (inactive). For `CCc1ccc2c(c1)C(NC(C)=O)C(=O)N2CC` (centres undefined), the viability increase was -0.55% (inactive). For `O=C(c1c(F)cccc1F)N1CCN(c2cccc(C(F)(F)F)c2)CC1`, the viability increase was 2.86% (inactive). For `CCCn1c2ccccc2c2cc(C(=O)O)ccc21`, the viability increase was -3.03% (inactive). For `O=S(=O)(NCCSc1nnc(-c2ccco2)n1-c1ccccc1)c1ccccc1`, the viability increase was -3.53% (inactive). In the case of `COc1ccc(Nc2ccc3c(c2)=NC2(CCCCC2)[N+]=3[O-])cc1`, the viability increase is reported as -8.28% (inactive). With `Cn1c(Cn2c(=O)sc3ccccc32)nnc1SCC(=O)NCc1ccccc1Cl` the viability increase was -1.32% (inactive). With `O=C(Nc1cccnc1)c1ccccc1F` the viability increase was -0.03% (inactive). In the case of `CCOc1ccc2nc(N3CCC(C(=O)Nc4nnc(CC)s4)CC3)sc2c1`, the viability increase is reported as -0.45% (inactive). With `O=C1N(O)C2(C=CCCC2)/C(=N\O)C12CCCCC2` (centres undefined) the viability increase was -2.64% (inactive). With `O=C1CCCC2=C1C1(O)C(=O)c3ccccc3C1(O)O2` (centres undefined) the viability increase was -4.62% (inactive). With `CC1CCC(NC(=O)c2cc3c(=O)n(C)c4ccccc4c3n2C)CC1` (centres undefined) the viability increase was -4.41% (inactive).
